Data reported in ChEMBL document CHEMBL1149688, “Tetrapeptide inhibitors of the glutamate vesicular transporter (VGLUT)” (Bioorg Med Chem Lett, 2007).
pIC50, pKi: −log10 of the molar value. Activity calls are given as the source filed them. No cut-off for these calls is given here.

Test system: VGLUT (Rattus norvegicus)
Test: Inhibition of [3H]glutamate uptake at VGLUT in rat brain synaptic vesicles relative to control; values are per cent of control
Parameters: concentration or dose not given beside the values
Compound CC[C@H](C)[C@@H](NC(=O)[C@H](N)CCC(N)=O)C(=O)N[C@@H](CCC(=O)O)C(=O)N[C@H](Cc1c[nH]c2ccccc12)C(=O)O has a level, % of control of 35%. CC[C@H](C)[C@@H](NC(=O)[C@H](N)CCC(N)=O)C(=O)N[C@H](CCC(=O)O)C(=O)N[C@H](Cc1c[nH]c2ccccc12)C(=O)O gave a level, % of control of 63%. In the case of NC(=O)C[C@H](NC(=O)[C@H](N)Cc1c[nH]c2ccccc12)C(=O)N[C@H](CCC(=O)O)C(=O)N[C@H](Cc1ccccc1)C(=O)O, the level, % of control was 41%. With NC(=O)CCC(N)C(=O)NC(Cc1c[nH]c2ccccc12)C(=O)NC(CCC(=O)O)C(=O)NC(Cc1c[nH]c2ccccc12)C(=O)O (racemic) the level, % of control was 66%. In the case of CC[C@H](C)[C@@H](NC(=O)[C@@H](N)CCC(N)=O)C(=O)N[C@@H](CCC(=O)O)C(=O)N[C@@H](Cc1c[nH]c2ccccc12)C(=O)O, the level, % of control was 69%. In the case of CC[C@H](C)[C@@H](NC(=O)[C@@H](N)CCC(N)=O)C(=O)N[C@@H](CCC(=O)O)C(=O)N[C@H](Cc1c[nH]c2ccccc12)C(=O)O, the level, % of control was 28%. NC(=O)CC(NC(=O)C(N)Cc1c[nH]c2ccccc12)C(=O)NC(CCC(=O)O)C(=O)NC(Cc1ccccc1)C(=O)O (racemic) showed a level, % of control of 13%. With CC[C@H](C)[C@H](NC(=O)[C@@H](N)CCC(N)=O)C(=O)N[C@H](CCC(=O)O)C(=O)N[C@@H](Cc1c[nH]c2ccccc12)C(=O)O the level, % of control was 82%. In the case of CC[C@H](C)[C@@H](NC(=O)[C@@H](N)CCC(N)=O)C(=O)N[C@H](CCC(=O)O)C(=O)N[C@H](Cc1c[nH]c2ccccc12)C(=O)O, the level, % of control was 60%. In the case of CCC(C)C(NC(=O)C(N)CCC(N)=O)C(=O)NC(CCC(=O)O)C(=O)NC(Cc1c[nH]c2ccccc12)C(=O)O (racemic), the level, % of control was 38%.

Test system: not listed separately
Test: Inhibition of [3H]glutamate uptake at VGLUT in rat brain synaptic vesicles
Type: tissue-based
Summary of the method: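 Rat brain synaptic vesicles (approx. 0.1 mg protein) were incubated with ³H-L-glutamate (0.25 mM) and inhibitor over 0.01-5 mM, and the assay was started by adding substrate. IC50 values were taken from non-linear regression of sigmoidal dose-response curves and converted to Ki with the Cheng-Prusoff relationship, as mean ± s.e.m. (n = 3).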
For CC[C@H](C)[C@H](NC(=O)[C@H](N)CCC(N)=O)C(=O)N[C@H](CCC(=O)O)C(=O)N[C@@H](Cc1c[nH]c2ccccc12)C(=O)O, the pIC50 was 3.06 and the pKi was 3.08.

Species on record: Rattus norvegicus
Test: Inhibition of v-ATPase activity in rat brain synaptic vesicles
Type: tissue-based
In the case of NC(=O)CC(NC(=O)C(N)Cc1c[nH]c2ccccc12)C(=O)NC(CCC(=O)O)C(=O)NC(Cc1ccccc1)C(=O)O (racemic), the Activity was “inactive”. For CCC(C)C(NC(=O)C(N)CCC(N)=O)C(=O)NC(CCC(=O)O)C(=O)NC(Cc1c[nH]c2ccccc12)C(=O)O (racemic), the Activity was “inactive”.
